Measured values published in ChEMBL document CHEMBL4765256, “Structural features and functional activities of benzimidazoles as NOD2 antagonists” (Eur J Med Chem, 2020).
Active and inactive are the calls of the source.

Tests used:
[1] = biological target: T1, Nucleotide-binding oligomerization domain-containing protein 2 (Homo sapiens, UniProt Q9HC29); experiment: Antagonist activity at NOD2 in human PBMC assessed as reduction in MDP-induced TNF-alpha secretion at 20 uM preincubated for 1 hr followed by MDP stimulation and measured after 18 hrs by flow cytometric analysis; type: tissue-based; conditions: filed as antagonist, time 19.0 hrs
T1 sequence (Q9HC29 whole entry, the tested form may be a part): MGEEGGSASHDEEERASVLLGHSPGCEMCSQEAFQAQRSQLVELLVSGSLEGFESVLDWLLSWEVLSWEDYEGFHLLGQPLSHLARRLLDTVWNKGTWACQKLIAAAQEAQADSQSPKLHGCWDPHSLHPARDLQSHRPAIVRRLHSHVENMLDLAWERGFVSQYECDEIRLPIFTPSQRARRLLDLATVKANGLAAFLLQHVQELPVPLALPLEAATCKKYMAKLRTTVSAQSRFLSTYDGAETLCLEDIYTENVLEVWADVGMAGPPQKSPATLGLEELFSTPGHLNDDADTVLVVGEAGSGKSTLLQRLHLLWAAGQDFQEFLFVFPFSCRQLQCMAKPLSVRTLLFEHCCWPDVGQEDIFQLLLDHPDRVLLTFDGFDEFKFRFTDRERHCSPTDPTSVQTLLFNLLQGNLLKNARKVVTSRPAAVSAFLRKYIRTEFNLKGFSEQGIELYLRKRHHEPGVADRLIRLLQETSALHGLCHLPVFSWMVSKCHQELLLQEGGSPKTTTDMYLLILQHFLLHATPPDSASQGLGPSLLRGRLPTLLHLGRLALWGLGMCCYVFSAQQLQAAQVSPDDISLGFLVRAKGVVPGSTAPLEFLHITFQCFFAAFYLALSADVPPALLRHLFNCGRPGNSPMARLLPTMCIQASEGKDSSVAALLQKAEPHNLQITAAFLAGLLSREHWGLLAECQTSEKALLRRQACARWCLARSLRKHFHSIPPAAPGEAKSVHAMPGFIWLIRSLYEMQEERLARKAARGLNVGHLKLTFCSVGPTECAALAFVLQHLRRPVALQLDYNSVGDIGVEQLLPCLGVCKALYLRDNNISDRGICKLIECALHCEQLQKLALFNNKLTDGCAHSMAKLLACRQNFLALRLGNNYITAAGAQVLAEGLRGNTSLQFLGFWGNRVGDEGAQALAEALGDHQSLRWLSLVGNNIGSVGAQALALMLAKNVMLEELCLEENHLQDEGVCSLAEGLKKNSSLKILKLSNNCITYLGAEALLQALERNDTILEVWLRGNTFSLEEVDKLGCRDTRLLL
Summary of the method: (§1)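 Human PBMCs from healthy donors, Ficoll density-gradient isolated, 1 × 10^6 cells in RPMI 1640 with 10% heat-inactivated FBS. Pre-treated 1 h with 20 µM compound, then 2 µM MDP. Supernatants taken at 18 h and stored at −80 °C. Cytokines quantified by flow cytometric bead array (Th1/Th2 panel) against recombinant standards, in pg/mL. Mean ± SD from two representative experiments.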

THP-1 [2] = experiment: Antagonist activity at NOD1/TLR4 in human THP-1 cells assessed as reduction in C12-iE-DAP/LPS-induced TNF-alpha secretion at 20 uM preincubated for 1 hr followed by C12-iE-DAP/LPS stimulation and measured after 20 hrs by ELISA; type: cell-based; conditions: time 21.0 hrs
Summary of the method: (§2)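 Synergy setting in THP-1 cells: 1 h pre-treatment with 20 µM compound, then 10 µM MDP or C12-iE-DAP plus 1 ng/mL E. coli O127:B8 LPS for 20 h. Supernatant TNF-α by sandwich ELISA, detection limit 4 pg/mL. DMSO vehicle ≤0.2%. Duplicates from three independent experiments, mean ± SD, Dunnett test against agonist+LPS-treated cells.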

[3] = biological target: T1, Nucleotide-binding oligomerization domain-containing protein 2; experiment: Antagonist activity at NOD2 in human THP-1 cells assessed as reduction in MDP-induced IL-8 secretion at 20 uM preincubated for 1 hr followed by MDP stimulation and measured after 20 hrs by ELISA; type: cell-based; conditions: filed as antagonist, time 21.0 hrs
Summary of the method: (§3)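 THP-1 cells at 10^6 cells/mL in 24-well cultures, passages 3–12. Pre-treated 1 h with 20 µM compound, then 10 µM MDP (NOD2) or 10 µM C12-iE-DAP (NOD1) added, 20 h at 37 °C, 5% CO2. Triplicate wells, DMSO ≤0.2% as vehicle control. Supernatant IL-8 by sandwich ELISA, detection limit 15.6 pg/mL. Mean ± SD of duplicates from three independent experiments, Dunnett test.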

THP-1 [4] = experiment: Antagonist activity at NOD in human THP-1 cells assessed as increase in IL-8 secretion at 20 uM; type: cell-based
Summary of the method: (§4)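 THP-1 cells at 10^6 cells/mL in RPMI 1640 with 10% heat-inactivated FCS, passages 3–12, exposed to 20 µM compound alone (no NOD agonist). IL-8 and TNF-α in cell-free supernatants measured by sandwich ELISA, reported in pg/mL. Detection limits were 15.6 pg/mL for IL-8 and 4 pg/mL for TNF-α. DMSO vehicle control, not above 0.2% final.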

[5] = biological target: T2, Nucleotide-binding oligomerization domain-containing protein 1 (Homo sapiens) (UniProt Q9Y239); experiment: Antagonist activity at human NOD1 expressed in HEK293 cells assessed as reduction in C12-iE-DAP-induced NF-kappaB activation at 10 uM preincubated for 1 hr followed by C12-iE-DAP stimulation and measured after 18 hrs by SEAP reporter gene based spectrophotometric analysis; type: cell-based; conditions: filed as antagonist, time 19.0 hrs
T2 sequence (whole entry): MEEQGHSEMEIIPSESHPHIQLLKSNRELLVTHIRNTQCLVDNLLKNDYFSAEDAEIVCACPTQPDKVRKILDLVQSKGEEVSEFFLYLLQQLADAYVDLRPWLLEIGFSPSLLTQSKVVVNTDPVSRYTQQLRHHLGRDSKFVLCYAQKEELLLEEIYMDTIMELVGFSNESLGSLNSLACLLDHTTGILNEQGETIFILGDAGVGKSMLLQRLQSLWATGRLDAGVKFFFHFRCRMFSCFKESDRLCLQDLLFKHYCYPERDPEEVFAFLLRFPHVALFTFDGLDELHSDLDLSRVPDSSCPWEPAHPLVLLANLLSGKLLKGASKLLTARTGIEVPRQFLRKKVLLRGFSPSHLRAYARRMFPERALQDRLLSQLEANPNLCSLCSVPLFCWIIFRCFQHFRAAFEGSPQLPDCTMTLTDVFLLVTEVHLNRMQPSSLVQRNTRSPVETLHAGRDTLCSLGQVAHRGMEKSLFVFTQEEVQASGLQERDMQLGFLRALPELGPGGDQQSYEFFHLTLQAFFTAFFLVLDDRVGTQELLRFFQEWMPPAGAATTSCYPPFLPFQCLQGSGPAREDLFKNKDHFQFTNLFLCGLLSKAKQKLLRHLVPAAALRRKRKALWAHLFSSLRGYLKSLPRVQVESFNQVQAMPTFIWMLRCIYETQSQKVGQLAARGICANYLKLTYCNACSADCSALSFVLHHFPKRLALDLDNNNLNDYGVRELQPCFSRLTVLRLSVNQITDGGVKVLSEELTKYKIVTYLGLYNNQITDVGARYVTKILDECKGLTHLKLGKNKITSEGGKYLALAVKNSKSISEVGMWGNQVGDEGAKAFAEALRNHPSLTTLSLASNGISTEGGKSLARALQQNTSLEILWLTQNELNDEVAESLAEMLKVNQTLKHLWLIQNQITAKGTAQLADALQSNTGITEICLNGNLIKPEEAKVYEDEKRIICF
Summary of the method: (§5)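 HEK-Blue NOD1 or NOD2 reporter cells (5 × 10^5 cells/mL, passages 7–12) pre-treated 1 h with 10 µM compound. Then 100 nM C12-iE-DAP (NOD1) or 2 µM MDP (NOD2) for 18 h at 37 °C, 5% CO2. Secreted SEAP read at 620 nm. DMSO ≤0.1% vehicle control. Duplicates, three biological replicates.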

[6] = biological target: T1, Nucleotide-binding oligomerization domain-containing protein 2; experiment: Antagonist activity at NOD2 in human PBMC assessed as reduction in MDP-induced IL-6 secretion at 20 uM preincubated for 1 hr followed by MDP stimulation and measured after 18 hrs by flow cytometric analysis; type: tissue-based; conditions: filed as antagonist, time 19.0 hrs; summary of the method: as §1
THP-1 [7] = experiment: Antagonist activity at NOD in human THP-1 cells assessed as increase in TNF-alpha secretion at 20 uM; type: cell-based; summary of the method: as §4
[8] = biological target: T1, Nucleotide-binding oligomerization domain-containing protein 2; experiment: Antagonist activity at human NOD2 expressed in HEK293 cells assessed as reduction in MDP-induced NF-kappaB activation at 10 uM preincubated for 1 hr followed by MDP stimulation and measured after 18 hrs by SEAP reporter gene based spectrophotometric analysis; type: cell-based; conditions: filed as antagonist, time 19.0 hrs; summary of the method: as §5
[9] = biological target: T1, Nucleotide-binding oligomerization domain-containing protein 2; experiment: Antagonist activity at human NOD2 expressed in HEK293 cells assessed as reduction in MDP-induced NF-kappaB activation preincubated for 1 hr followed by MDP stimulation and measured after 18 hrs by SEAP reporter gene based spectrophotometric analysis; type: cell-based; conditions: read-out: IC50
Summary of the method: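 Dose–response in HEK-Blue NOD2 and NOD1 cells (5 × 10^5 cells/mL): 1 h pre-treatment with 0.3125–20 µM antagonist, then 2 µM MDP or 100 nM C12-iE-DAP respectively, 18 h incubation. SEAP absorbance read at 620 nm. IC50 fitted by non-linear regression. Duplicates, three biological replicates, DMSO ≤0.1%.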

[10] = biological target: T2, Nucleotide-binding oligomerization domain-containing protein 1 (Homo sapiens); experiment: Antagonist activity at NOD1 in human THP-1 cells assessed as reduction in C12-iE-DAP-induced IL-8 secretion at 20 uM preincubated for 1 hr followed by C12-iE-DAP stimulation and measured after 20 hrs by ELISA; type: cell-based; conditions: filed as antagonist, time 21.0 hrs; summary of the method: as §3
HEK293 [11] = experiment: Cytotoxicity against human HEK293 cells expressing human NOD1 assessed as reduction in metabolic activity at 20 uM incubated for 18 hrs by MTS assay; type: ADME, cell-based; conditions: hek293, 18 h
Summary of the method: (§6)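 HEK-Blue NOD1 or NOD2 cells seeded at 1 × 10^4 cells/well in triplicate. Treated 18 h with 20 µM compound or 0.1% DMSO vehicle. Metabolic activity read by MTS (CellTiter 96 AQueous One) and expressed relative to vehicle control. Mean ± SD of three biological replicates.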

HEK293 [12] = experiment: Cytotoxicity against human HEK293 cells expressing human NOD2 assessed as reduction in metabolic activity at 20 uM incubated for 18 hrs by MTS assay; type: ADME, cell-based; conditions: hek293, 18 h; summary of the method: as §6
[13] = biological target: T3, Nucleotide-binding oligomerization domain-containing protein 1 (Homo sapiens, UniProt Q9Y239); experiment: Antagonist activity at human NOD1 expressed in HEK293 cells assessed as reduction in C12-iE-DAP-induced NF-kappaB activation preincubated for 1 hr followed by C12-iE-DAP stimulation and measured after 18 hrs by SEAP reporter gene based spectrophotometric analysis; type: cell-based
T3 sequence (Q9Y239 whole entry): T2 sequence (whole entry)

[14] = biological target: T1, Nucleotide-binding oligomerization domain-containing protein 2; experiment: Antagonist activity at NOD2 in human PBMC assessed as reduction in MDP-induced IL-10 secretion at 20 uM preincubated for 1 hr followed by MDP stimulation and measured after 18 hrs by flow cytometric analysis; type: tissue-based; conditions: filed as antagonist, time 19.0 hrs; summary of the method: as §1
THP-1 [15] = experiment: Antagonist activity at NOD2/TLR4 in human THP-1 cells assessed as reduction in MDP/LPS-induced TNF-alpha secretion at 20 uM preincubated for 1 hr followed by MDP/LPS stimulation and measured after 20 hrs by ELISA; type: cell-based; conditions: filed as antagonist, time 21.0 hrs; summary of the method: as §2
THP-1 [16] = experiment: Cytotoxicity against human THP-1 cells assessed as […] dehydrogenase leakage at 20 uM incubated for 18 hrs; type: cell-based; conditions: thp-1, 18 h
Summary of the method: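 THP-1 cells treated 18 h with compound at up to 20 µM. Lactate dehydrogenase released into cell-free supernatant measured with a colorimetric kit, results given as OD.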

O=C(Cn1c(CCNS(=O)(=O)c2ccccc2)nc2ccccc21)Nc1ccc2c(c1)CCC2
5.23 µM: IC50 [9]
active: Activity [1] | Activity [3] | Activity [5] | Activity [6] | Activity [8] | Activity [10] | Activity [14] | Activity (THP-1 [15])
28.2 µM: IC50 [13]
Non-Toxic: Activity (HEK293 [11]) | Activity (HEK293 [12]) | Activity (THP-1 [16])
inactive: Activity (THP-1 [2]) | Activity (THP-1 [4]) | Activity (THP-1 [7])
